# Measured values: ChEMBL document CHEMBL3286113, “New potent antibacterial oxazolidinone (MRX-I) with an improved class safety profile” (J Med Chem, 2014)
# Active and inactive are the calls of the source. The calls are words filed in the database; no cut-off is given here.
# Key:
# [1] = test system: Streptococcus constellatus; assay: Antibacterial activity against Streptococcus constellatus; assay type: functional
# [2] = test system: Staphylococcus aureus; assay: Antibacterial activity against Staphylococcus aureus measured after 3 serial passages; assay type: functional
# [3] = target: Cytochrome P450 2C9 (Homo sapiens, UniProt P11712); assay: Inhibition of CYP2C9 (unknown origin) at 1 to 200 uM; assay type: ADME
# [4] = test system: Rattus norvegicus; assay: Acute toxicity in rat administered as single dose; assay type: organism-based; settings: in vivo
# [5] = AUC (0 to t) in male rat at 45 mg/kg, po; assay type: ADME, organism-based; set-up: dose 45 mg/kg, route oral; settings: plasma
# Outline: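 Rat PK by gender, with single oral doses of 5, 15 and 45 mg/kg and an iv dose of 5 mg/kg. Tmax, Cmax, T1/2 and AUC0−t were reported per gender.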
# [6] = test system: Staphylococcus aureus; assay: Antibacterial activity against methicillin-sensitive Staphylococcus aureus ATCC 29213 in po dosed mouse thigh infection model; assay type: functional, organism-based; settings: Thigh muscle
# Outline: (§1)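 Mouse thigh infection with S. aureus ATCC29213 (MSSA), 10 animals per dosing group. Oral doses were 5, 10, 20, 40 and 80 mg/kg. The read-out was log CFU per thigh after treatment, and the reduction (ΔLogCFU/thigh) was reported.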
# [7] = test system: Streptococcus pyogenes; assay: Antibacterial activity against Streptococcus pyogenes; assay type: functional
# [8] = AUC (0 to 24 hrs) in human at 600 mg, po administered as single dose with meal measured on day 1; assay type: ADME, organism-based; set-up: time < 24 hr, dose 600 mg, route oral; settings: plasma
# Outline: (§2)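 Randomized, double-blind, placebo-controlled multiple-dose study in 32 healthy subjects (half male, half female). Subjects took 28 oral doses of 600 or 800 mg over 15 days, each with a meal. A single dose was given on days 1 and 15 for full PK, and doses were given Q12h from day 2 to day 14. AUC0−24 was measured on days 1 and 15.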
# [9] = Tmax in fasted human at 300 mg, po administered as single dose; assay type: ADME, organism-based; settings: in vivo
# Outline: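 Randomized single-dose, three-period Latin-square crossover in 12 healthy volunteers (six per gender), fasting. Single oral doses of 300, 600 and 900 mg were separated by a 1-week washout. PK parameters were derived by noncompartmental analysis.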
# [10] = test system: Staphylococcus aureus; assay: Antibacterial activity against methicillin-sensitive Staphylococcus aureus ATCC 29213 in mouse thigh infection model assessed as reduction of log10 CFU per thigh at 5 mg/kg, po; assay type: functional; outline: as §1
# [11] = test system: Staphylococcus aureus; assay: Antibacterial activity against methicillin-resistant Staphylococcus aureus isolate 0605 in mouse thigh infection model assessed as reduction of log10 CFU per thigh at 40 mg/kg, po; assay type: functional
# [12] = test system: Staphylococcus aureus; assay: Antibacterial activity against methicillin-resistant Staphylococcus aureus isolate 0605 in mouse thigh infection model assessed as reduction of log10 CFU per thigh at 10 mg/kg, po; assay type: functional
# [13] = test system: Rattus norvegicus; assay: Toxicity in female rat assessed as effect on WBC count at 20 mg/kg/day, po bid administered for 4 weeks (reference value: 3.66 x 10^9/L); assay type: organism-based; set-up: route oral; settings: in vivo, 672 h
# [14] = test system: Streptococcus pyogenes; assay: Antibacterial activity against Streptococcus pyogenes isolate 556; assay type: functional
# [15] = test system: Staphylococcus aureus; assay: Antibacterial activity against Staphylococcus aureus assessed as low frequency of spontaneous resistance; assay type: functional, organism-based
# [16] = test system: Enterococcus faecalis; assay: Antibacterial activity against vancomycin-sensitive/high-level gentamycin-resistant Enterococcus faecalis isolate HH22 in po dosed mouse systemic infection model; assay type: functional; settings: EnGen0297, po
# [17] = Tmax in male rat at 45 mg/kg, po; assay type: ADME, organism-based; set-up: dose 45 mg/kg, route oral; settings: in vivo
# Outline: (§3)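 Male and female rats received single oral doses of 5, 15 or 45 mg/kg, with 5 mg/kg iv as a reference arm. Tmax was read from the plasma concentration–time profile for each gender.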
# [18] = Half life in female rat at 5 mg/kg, iv; assay type: ADME, organism-based; set-up: dose 5 mg/kg, route intravenous; settings: in vivo
# [19] = test system: Staphylococcus aureus; assay: Antibacterial activity against methicillin-resistant Staphylococcus aureus isolate 0605 in mouse thigh infection model assessed as reduction of log10 CFU per thigh at 5 mg/kg, po; assay type: functional
# [20] = test system: Enterococcus faecium; assay: Bacteriostatic activity against vancomycin-sensitive Enterococcus faecium; assay type: functional
# [21] = test system: Rattus norvegicus; assay: Toxicity in female rat assessed as effect on WBC count at 200 to 300 mg/kg/day, po bid administered for 4 weeks (reference value: 3.66 x 10^9/L); assay type: organism-based; set-up: route oral; settings: in vivo, 672 h
# [22] = test system: Streptococcus pneumoniae; assay: Antibacterial activity against penicillin-resistant Streptococcus pneumoniae isolate 0613 in po dosed mouse systemic infection model; assay type: functional; settings: isolate 0613, po
# [23] = test system: Streptococcus pneumoniae; assay: Bactericidal activity against penicillin intermediate-sensitive Streptococcus pneumoniae; assay type: functional
# [24] = test system: L5178Y; assay: Mutagenicity in mouse tk +/- L5178Y cells assessed as increase in gene mutation frequency at 62.5 to 1000 ug/mL in absence of S9 fraction
# [25] = Half life in male rat at 45 mg/kg, po; assay type: ADME, organism-based; set-up: dose 45 mg/kg, route oral; settings: in vivo
# [26] = Half life in female rat at 15 mg/kg, po; assay type: ADME, organism-based; set-up: dose 15 mg/kg, route oral; settings: in vivo
# [27] = Tmax in male rat at 5 mg/kg, po; assay type: ADME, organism-based; set-up: dose 5 mg/kg, route oral; settings: in vivo; outline: as §3
# [28] = Toxicity in po dosed rat administered as bid for 4 weeks; assay type: organism-based; settings: in vivo
# [29] = test system: Rattus norvegicus; assay: Toxicity in female rat assessed as effect on lymphocyte count at 100 mg/kg/day, po bid administered for 4 weeks (reference value: 74.8%); assay type: organism-based; set-up: route oral; settings: in vivo, 672 h
# [30] = test system: Staphylococcus aureus; assay: Potency index, ratio of linezolid MIC90 to compound MIC90 for methicillin-resistant Staphylococcus aureus; assay type: functional
# [31] = test system: Staphylococcus aureus; assay: Antibacterial activity against methicillin-sensitive Staphylococcus aureus isolate 15; assay type: functional
# [32] = test system: Rattus norvegicus; assay: Toxicity in female rat assessed as effect on lymphocyte count at 200 to 300 mg/kg/day, po bid administered for 4 weeks (reference value: 74.8%); assay type: organism-based; set-up: route oral; settings: in vivo, 672 h
# [33] = AUC (0 to 24 hrs) in human at 600 mg, po administered as single dose with meal measured on day 15; assay type: ADME, organism-based; set-up: time < 24 hr, dose 600 mg, route oral; settings: plasma; outline: as §2
# [34] = test system: Homo sapiens; assay: Toxicity in human assessed as change in RBC count at 600 to 800 mg, po administered as single dose with meal on day 1 and day 15 followed by bid with meal on day 2 to day 14 measured during compound treatment; assay type: organism-based; settings: in vivo
# [35] = Cmax in male rat at 15 mg/kg, po; assay type: ADME, organism-based; set-up: dose 15 mg/kg, route oral; settings: in vivo
# [36] = test system: Rattus norvegicus; assay: Toxicity in female rat assessed as effect on reticulocyte count at 200 to 300 mg/kg/day, po bid administered for 4 weeks (reference value: 1.48%); assay type: organism-based; set-up: route oral; settings: in vivo, 672 h
# [37] = test system: Staphylococcus aureus; assay: Antibacterial activity against Staphylococcus aureus measured after 7 serial passages; assay type: functional
# [38] = AUC (0 to 24 hrs) in female rat at 200 mg/kg/day, po bid administered for 4 weeks; assay type: ADME, organism-based; set-up: dose 200 mg/kg/day, time < 24 hr, route oral; settings: plasma
# Outline: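 Repeat-dose toxicity study in rats (10/gender/group) dosed orally twice daily for 4 weeks, then a 4-week recovery period; the top dose was raised from 200 to 300 mg/kg/day on day 15. Blood was taken on days 1, 14 and 28 for toxicokinetics, and AUC0−24 was reported for females.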
# [39] = test system: Rattus norvegicus; assay: Toxicity in female rat assessed as effect on RBC count at 100 mg/kg/day, po bid administered for 4 weeks (reference value: 7.28 x 10^12/L); assay type: organism-based; set-up: route oral; settings: in vivo, 672 h
# [40] = Tmax in female rat at 45 mg/kg, po; assay type: ADME, organism-based; set-up: dose 45 mg/kg, route oral; settings: in vivo; outline: as §3
# [41] = Oral bioavailability in dog; assay type: ADME, organism-based, Canis lupus familiaris; settings: in vivo
# Cytochrome P450 2C9, sequence (P11712 whole entry): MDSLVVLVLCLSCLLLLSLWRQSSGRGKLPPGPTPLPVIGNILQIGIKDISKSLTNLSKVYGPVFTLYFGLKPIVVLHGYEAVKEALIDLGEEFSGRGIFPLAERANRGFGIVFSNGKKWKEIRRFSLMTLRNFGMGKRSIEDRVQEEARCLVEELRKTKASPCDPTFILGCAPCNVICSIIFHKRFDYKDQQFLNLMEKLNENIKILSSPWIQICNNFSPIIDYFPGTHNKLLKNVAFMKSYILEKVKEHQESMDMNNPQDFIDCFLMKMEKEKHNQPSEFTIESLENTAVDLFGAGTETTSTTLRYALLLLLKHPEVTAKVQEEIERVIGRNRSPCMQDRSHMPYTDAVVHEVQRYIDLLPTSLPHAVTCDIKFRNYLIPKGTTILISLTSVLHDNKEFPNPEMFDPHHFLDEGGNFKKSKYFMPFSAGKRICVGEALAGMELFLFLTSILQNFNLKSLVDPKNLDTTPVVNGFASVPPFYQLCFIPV
smiles,measurement,setting,value
O=C1C=CN(c2c(F)cc(N3C[C@H](CNc4ccon4)OC3=O)c(F)c2F)CC1 [CONTEZOLID],MIC50,[1],0.5 µg/mL
same,MIC90,[1],1 µg/mL
same,MIC,[2],2 µg/mL
same,inhibition (INH),[3],Not Active
same,Activity,[4],5000 mg/kg
same,AUC(0-t),[5],93800 ng·h/mL
same,Activity,[6],Dose-dependent effect
same,MIC50,[7],0.5 µg/mL
same,MIC90,[7],1 µg/mL
same,AUC(0-t) at 24 h,[8],68600 ng·h/mL
same,Tmax,[9],1.25 h
same,deltalog10CFU,[10],0.95
same,deltalog10CFU,[11],4.13
same,deltalog10CFU,[12],2.47
same,Activity,[13],4.5 ×10⁹ /L
same,MIC,[14],1 µg/mL
same,Activity,[15],Active
same,ED50,[16],7.4 mg/kg
same,Tmax,[17],1 h
same,half-life,[18],1.51 h
same,deltalog10CFU,[19],2.45
same,MIC50,[20],1 µg/mL
same,MIC90,[20],1 µg/mL
same,Activity,[21],2.72 ×10⁹ /L
same,ED50,[22],10.5 mg/kg
same,MIC50,[23],0.5 µg/mL
same,MIC90,[23],0.5 µg/mL
same,Activity,[24],Non-toxic
same,half-life,[25],1.07 h
same,half-life,[26],1.47 h
same,Tmax,[27],0.5 h
same,NOAEL at 672 h,[28],100 mg/kg/day
same,Activity,[29],78.8%
same,Ratio,[30],2
same,MIC,[31],2 µg/mL
same,Activity,[32],71.8%
same,AUC(0-t) at 24 h,[33],72900 ng·h/mL
same,Activity,[34],Non-toxic
same,Cmax,[35],10700 ng/mL
same,Activity,[36],1.26%
same,MIC,[37],2 µg/mL
same,AUC at 24 h,[38],626000 ng·h/mL
same,Activity,[39],6.67 ×10¹² /L
same,Tmax,[40],1.67 h
same,bioavailability,[41],37%
